Here are results for seven molecules from PMC3700226 (Organic & Biomolecular Chemistry, 2012).

The test system of experiment [1] is HT1080 cells. Nature of the experiment: Luminescent cell viability assay. Type of experiment: cell-based, human. Conditions: ratio of 72 h IC50 values, WI-38 = 1.0. The method in brief: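 HeLa, HT1080, U2OS and WI-38 cells were grown in DMEM with 10% FCS. Cells were plated at 4000 per well and left 24 h, then serially diluted test compound (0–40 μM) was added. Viability was read by CellTiter-Glo luminescence after 72 h, 20 min after reagent addition at rt, in triplicate. IC50 values were determined separately for HT1080 and for WI-38.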

Experiment [2] has as its system HT1080 cells. The experiment can be described thus: β-Galactosidase senescence assay. It is filed as cell-based, human. Conditions: HT1080, 8 days of incubation at respective IC50. Put shortly: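 HT1080 cells were treated 4 d with test compound at its IC50, or untreated, then reseeded at 4000 per chamber-slide well for another 4 d of treatment. Cells were fixed in 2% formaldehyde/0.2% glutaraldehyde for 15 min. They were stained 16 h at 37 °C with 1 mg ml−1 X-gal in pH 6.0 citrate/phosphate buffer containing ferro/ferricyanide for senescence-associated β-galactosidase.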

The subject of experiment [3] is telomeric 3′ G-overhang in HT1080 cells. Nature of the experiment: Non-denaturing hybridization assay of telomeric G-overhang. Type of experiment: cell-based, human. The settings on record: HT1080, respective IC50, time course of 12 days.
Experiment [4] relates to HeLa, HT1080, U2OS and WI-38 cells. Nature of the experiment: Luminescent cell viability assay, panel of four human cell lines. It is filed as cell-based. Conditions: 3 days of exposure; concentrations up to 40 µM.
Experiment [5] concerns HT1080 cells. Nature of the experiment: Long-term growth assay. Type of experiment: cell-based, human. The settings on record: HT1080, incubated at respective IC50 over 30 days. The method in brief:
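HT1080 cells were seeded at 300000 per T-25 flask with test compound at its IC50, or untreated. Every 3–4 days cells were split, counted with a haemocytometer and reseeded at 300000. Population doublings were calculated as PD = ln(n1/n2)/ln2 and run in triplicate. Dead cells were counted at each time point by trypan blue exclusion.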

Experiment [6] deals with human telomeric G-quadruplex-forming sequence (H-Telo). Nature of the experiment: FRET-melting assay, H-Telo. Type of experiment: binding. Conditions: 1 µM compound, 200 nM oligonucleotide, 60 mM potassium cacodylate pH 7.4. Put shortly:
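Dual FAM/TAMRA-labelled H-Telo oligonucleotide was annealed at 400 nM (94 °C for 10 min, then cooled to rt at 0.1 °C min−1). It was mixed with test compound in 60 mM potassium cacodylate, pH 7.4, at 200 nM final oligonucleotide. Fluorescence was read with excitation at 483 nm and emission at 533 nm. Melting-temperature shift was measured in triplicate.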

`NCCOc1cc(C(=O)Nc2cc(OCCN)c3ccccc3n2)nc(C(=O)Nc2cc(OCCN)c3ccccc3n2)c1` [Compound 1, pyridostatin]: in the experiment with HT1080 cells [1], the “Selectivity ratio HT1080 over WI-38” value was found to be 18.5. In the case of `NCCOc1cc(C(=O)Nc2cc(OCCN3CCCC3)c3ccccc3n2)nc(C(=O)Nc2cc(OCCN3CCCC3)c3ccccc3n2)c1` [Compound 9], the “Senescent cells (β-galactosidase staining)” value (from here on “Senescent cells”) in the experiment with HT1080 cells [2] was “presence of senescent cells”. In the case of `O=C(Nc1cc(OCCN2CCCC2)c2ccccc2n1)c1cc(OCCN2CCCC2)cc(C(=O)Nc2cc(OCCN3CCCC3)c3ccccc3n2)n1` [Compound 10], in the experiment on HT1080 cells [2], the “Senescent cells” value is “presence of senescent cells”. Further, in experiment [3], the “Kinetics of G-overhang degradation (in words)” value was “most potent to induce an early effect”. In the case of `COc1cc(C(=O)Nc2cc(OC)c3ccccc3n2)nc(C(=O)Nc2cc(OC)c3ccccc3n2)c1` [Compound 14], in experiment [4], the “Growth inhibition against the panel of cell lines (in words)” value was “did not exhibit growth inhibitory properties”. Regarding `O=C(Nc1cc(OCCN2CCCC2)c2ccccc2n1)c1cc(Cl)cc(C(=O)Nc2cc(OCCN3CCCC3)c3ccccc3n2)n1` [Compound 17], in the experiment on HT1080 cells [2], the “Senescent cells” value was “presence of senescent cells”. In addition, in experiment [3], the “Kinetics of G-overhang degradation (in words)” value was “most potent to induce an early effect”. As for `NCCOc1cc(NC(=O)c2cc(OCc3ccc(F)cc3)cc(C(=O)Nc3cc(OCCN)c4ccccc4n3)n2)nc2ccccc12` [Compound 20], the “Exposure time after which flattening of the population doubling curve started” value in the experiment with HT1080 cells [5] was determined as 19 days. Further, in experiment [6], the “FRET ΔTm, H-Telo” value amounted to 8.8 K. For `O=C(Nc1cc(OCCN2CCCC2)c2ccccc2n1)c1cc(OCc2ccc(F)cc2)cc(C(=O)Nc2cc(OCCN3CCCC3)c3ccccc3n2)n1` [Compound 21], the “FRET ΔTm, H-Telo” value in experiment [6] was found to be 4.3 K.
